A selection: hits, their analogues and other compounds. The true share with any hit is near 1.8%.
M5 PAM: positive allosteric modulators of human muscarinic M5 receptor; CHO-K1 hM5, Fluo-8 calcium, ACh EC20 PAM; 0% = ACh EC20, 100% = ACh EC100; activation, % at 3 µM; 360,000 tested, 0.3% active; AID 624038;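 active = activation above the run cutoff, the mean activation of all test compounds plus 3 SD, cut at about 18% in these data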
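Probe or stimulus: acetylcholine, EC20 level; Assay system: human M5 receptor in CHO-K1 cells; Schedule: compound preincubation 140 s before EC20 acetylcholine addition; Technique: intracellular calcium via Fluo-8 fluorescence; Dosing: single-point, 3 µM nominal; Read-out basis: percent activation from peak-over-basal fluorescence ratio, scaled EC20-to-EC100 acetylcholine; Repeats: one well per compound, no replicates.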
M4 antag: antagonists of human muscarinic M4 receptor (CHRM4). 360,000 tested, 0.73% active. inhibition, % at 3 µM. CHO-hM4 cells, ACh EC80, Fluo-8 calcium fluorescence. AID 624125. P08173;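 active = inhibition above its plate's cutoff, the mean inhibition of sample wells plus 3 SD, cut at about 27% in these data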;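 also: 0% = acetylcholine EC80 with DMSO and 100% = DMSO without agonist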
M5 antag: blocks acetylcholine activation of human M5 receptor; CHO-hM5 cells, Fluo-8 calcium fluorescence, ACh EC80; AID 624040; 360,000 tested, 0.59% active; P08912; inhibition, % at 3 µM;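 active = inhibition above a per-plate cutoff, the mean of that plate's test compounds plus 3 SD, cut at about 27% in these data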;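 also: 0% = acetylcholine EC80 with DMSO and 100% = DMSO without agonist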
M5 ag: agonists of human muscarinic M5 receptor (CHRM5). AID 624037. 360,000 tested, 0.19% active. CHO-K1 hM5 cells, Fluo-8 calcium fluorescence; 0% DMSO wells, 100% maximal acetylcholine response. activation, % at 3 µM;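 active = activation above the run's mean over test compounds plus 3 SD, cut at about 23% in these data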;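 also: signal is peak over basal fluorescence ratio across the kinetic read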
M4 ag: CHRM4 agonism in calcium assay; P08173; CHO-K1 hM4/Gqi5, Fluo-8 calcium fluorescence; vehicle 0%, full acetylcholine response 100%; activation, % at 3 µM; 360,000 tested, 0.14% active;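 active = activation above the run mean over all test wells plus 3 SD, cut at about 32% in these data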;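 also: peak over basal fluorescence ratio per well then scaled between controls; 0% = DMSO wells and 100% = acetylcholine at EC100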
M4 PAM: potentiates acetylcholine response at human M4 receptor. 360,000 tested, 0.4% active. CHO-K1 hM4/Gqi5, Fluo-8 calcium fluorescence, ACh EC20; 0% = ACh EC20, 100% = maximal ACh. P08173. activation, % at 3 µM;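 active = activation above its plate's cutoff, the mean activation of sample wells plus 3 SD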
Numbers without * were called inactive.

SMILES | M5 PAM | M4 antag | M5 antag | M5 ag | M4 ag | M4 PAM
CC(=O)N1CCN=C1SCc1c(F)cccc1Cl | 2 | -13 | 0 | 3 | 2 | 20*
Cc1cc(C)c(N(CC(=O)NCc2ccccc2)C(=O)c2csnn2)c(C)c1 | 23* | -17 | -14 | 2 | 2 | -1
COc1ccc(NS(=O)(=O)c2ccc3c(c2)OCCO3)cc1OC | -13 | -5 | 29* | 8 | 15 | -4
Nc1nc(Nc2ccccc2)sc1C(=O)c1ccccc1 | 9 | -19 | -1 | 33* | 13 | 12*
O=C(CSCc1ccc(C(=O)O)cc1)Nc1ccccc1 | -6 | -4 | 1 | -2 | 0 | 1
COc1ccc(C(=O)Nc2ccc([N+](=O)[O-])cn2)c(OC)c1 | 20* | -1 | 11 | -1 | 1 | 0
CN(C)CCNc1oc(COc2cccc(Cl)c2)nc1C#N | 4 | 15 | -5 | 1 | 1 | -4
CCCN(CC(=O)Nc1ccccc1C)C(=O)c1cccc(S(=O)(=O)N2CCc3ccccc3C2)c1 | -16 | 23 | 28* | 7 | 22 | -15
CN(Cc1ccccc1)C(c1ccnc2ccccc12)c1nnnn1-c1ccc2c(c1)OCCO2 (stereo unspecified) | -12 | -10 | 5 | -2 | 4 | 4
O=C(CN1C(=O)CCC1=O)Nc1ccc(Br)cc1 | -10 | -15 | -5 | -5 | 0 | 3
CC(C)COC(=O)N(C)C[C@@H]1OCc2cnnn2CCCC(=O)N([C@H](C)CO)C[C@H]1C | -6 | -1 | 6 | 2 | 1 | 1
CCCCCc1c(-c2ccc(Cl)cc2)ncn1CCc1ccccc1OC | 0 | -10 | 3 | -1 | 0 | -4
CC(C)C[C@H](NC(=O)c1nc[nH]c1C(=O)N1CCc2ccccc2C1)C(=O)OC(C)(C)C | 6 | -21 | 1 | -6 | -1 | 1
CCOC(=O)[C@H]1[C@H]2COc3ccc(OC)cc3[C@@H]2N2C(=O)[C@H](C)NC(=O)[C@@]12C | -1 | 1 | 2 | 4 | 2 | 6
Cn1c(=O)cc(SCC(=O)NCCC2=CCCCC2)c2ccc(Cl)cc21 | 1 | 1 | 3 | -3 | 0 | 1
O=C(Cc1ccccc1)Nc1nnc(-c2cccc([N+](=O)[O-])c2)s1 | 9 | -4 | -10 | 2 | 1 | 35*
CC(=O)N1CCN(c2ccc(NCc3ccc4c(c3)OCO4)cc2)CC1 | -1 | 17 | -7 | -1 | 2 | 23*
CC(=C/c1ccc(C(C)C)cc1)/C=N/NC(=O)Cn1nnnc1N | -12 | -9 | 30* | -15 | 0 | -1
N/C(=N\NC(=O)c1cccc(F)c1)c1cc2ccccc2oc1=O | 9 | -11 | -2 | 0 | 1 | 28*
CC(C)NC(=O)c1ccc2c(=O)n(C3CCCC3)c(=S)[nH]c2c1 | 1 | 4 | -1 | -2 | 0 | 7
O=C(N/N=C/c1ccco1)C1CC1(c1ccccc1)c1ccccc1 (stereo unspecified) | -10 | 28* | 11 | -3 | -1 | 11
COc1ccc(/C=C2\SC(N)=NC2=O)cc1 | -4 | 1 | 2 | 4 | 0 | -6
O=[N+]([O-])c1ccc(/C=C/C2=NN(c3ccccc3)C(c3ccco3)C2)o1 (stereo unspecified) | -24 | 26 | 52* | 58* | 28 | -15
O=C(C[n+]1cc(-c2ccccc2)n2c1CCC2)N1c2ccccc2Sc2ccccc21 | -19 | 64* | 52* | -10 | 0 | -19
CCOC(=O)c1nn(-c2ccc(C)cc2)c(=O)cc1OCC(=O)Nc1cc(C)ccc1OC | 10 | -14 | -11 | 0 | -1 | -2
CC(=O)Nc1ccc(S(=O)(=O)NCCC(=O)NCc2ccco2)cc1 | -6 | 4 | 4 | 3 | 1 | 1
COC(=O)c1cc(Cl)nc2ccccc12 | 21* | -6 | -3 | 3 | 1 | 11
C[C@H](CO)N1C[C@H](C)[C@@H](CN(C)S(C)(=O)=O)Oc2ccc(NC(=O)Nc3ccccc3)cc2C1=O | 22* | -2 | 0 | 2 | 3 | 4
CCOc1ccc(-n2nnc3c(=O)n(CC(=O)N4CCCc5ccccc54)cnc32)cc1 | -11 | 88* | 2 | -1 | 0 | -18
